Screening results from PubChem BioAssay.
The list is not random: actives were taken first. Their share in the collection is about 1.5%.
Arr AP2 block: human beta-arrestin and AP2 interaction inhibition; FITC-arrestin peptide / GST-AP2 beads, flow cytometry; AP2 beta2 appendage carries R879A mutation; inhibition, % at 10 µM; 0.31% of 340,000 active; AID 504490;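 active means inhibition above a set limit, near 3 SD of compounds lacking own fluorescence, cut at about 54% in these data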;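 further: plate controls were DMSO wells for no effect and 5 µM unlabelled arrestin peptide for full effect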
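Assay system: GST-AP2 R879A bound to glutathione beads, E. coli-expressed; Medium: PBS with 0.05% Tween 20 and 0.1% BSA; Also added: fluorescein-tagged arrestin peptide at 50 nM final; Timing: 12 min plus 1 h, RT; Measured by: flow cytometry, FL1 (488/535 nm); Evaluation: percent drop in bead-associated FITC signal.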
LANA-H2A inh: blocks KSHV LANA binding to histone H2A/H2B. cell-free LANA-H2A/H2B peptide, fluorescence polarization. inhibition, % (test concentration not listed). 0.6% of 320,000 active. AID 2629; in the data active means inhibition mostly above about 10%, no sharp cut-off; inactive means mostly below about 6.7%
HDAC3 inhib: human HDAC3 inhibition | O15379 | recombinant HDAC3, fluorogenic peptide/trypsin coupled, fluorescence | inhibition, % at 8.3 µM | 0.15% of 320,000 active | AID 2718; in the data active means inhibition above about 26%, passing the limit was not always enough; inconclusive means no clear call, values can overlap the other calls
Target sequence (O15379 whole entry, looked up): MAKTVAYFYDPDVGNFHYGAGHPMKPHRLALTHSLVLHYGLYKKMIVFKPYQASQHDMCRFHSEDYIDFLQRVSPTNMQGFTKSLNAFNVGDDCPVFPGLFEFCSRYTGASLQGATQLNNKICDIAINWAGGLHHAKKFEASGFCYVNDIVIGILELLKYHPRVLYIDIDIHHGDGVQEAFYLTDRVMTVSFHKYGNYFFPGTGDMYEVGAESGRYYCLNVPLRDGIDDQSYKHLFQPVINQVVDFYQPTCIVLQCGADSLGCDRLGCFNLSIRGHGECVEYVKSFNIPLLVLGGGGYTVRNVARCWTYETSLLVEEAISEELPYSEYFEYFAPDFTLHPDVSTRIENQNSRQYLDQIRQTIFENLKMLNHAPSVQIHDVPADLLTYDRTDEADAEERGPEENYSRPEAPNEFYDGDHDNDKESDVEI
T cell HTS: modulates CD8 T cell binding to vesicles; 0.068% of 330,000 active; response (vesicle binding), % at 7 µM; 2C CD8+ T cell-vesicle binding, flow cytometry; hits give low values;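 active means response, share of CD8 T cells binding vesicles, and their 90th percentile fluorescence all below set limits, cut at about 80% in these data, passing the limit was not always enough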;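 further: values below 100% mean blocked vesicle binding to the CD8+ T cells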
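Assay system – 2C mouse CD8+ T cells · Also added – QL9-loaded Drosophila micro-vesicles · Timing – Cell–vesicle co-incubation 1.5 h at 37 °C, staining 20 min on ice · Signal – flow cytometry of vesicle-bound cells · Measure – percent CD8+ FL2 mean versus row control · Controls – Peptide-free naked vesicles (low) and QL9 vesicles with 0.7% DMSO vehicle (high)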
Pemphigus Ab inh: blocks pemphigus antibody binding to human desmoglein-3 | P32926 | DSG3-coupled beads, scFv-anti-DSG3-GFP binding, flow cytometry; hits give low values | binding (percent of control), % at 10 µM | 0.48% of 310,000 active;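 active means binding more than 3 SD below its plate's average and above zero; inconclusive means below that plate limit but binding exactly zero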;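 further: hits lower antibody fragment binding to DSG3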
Active calls of the source: *; i = inactive; ? = inconclusive; / = not tested or not shown; ! = not confirmed by another sample.

SMILES	Arr AP2 block	LANA-H2A inh	HDAC3 inhib	T cell HTS	Pemphigus Ab inh
O=C(Nc1ccccc1O)c1ccc(C(=O)c2ccccc2)o1	-2	3	48*	163	102
COc1ccc(NC(=S)NNC(=O)OC(C)(C)C)cc1OC	-5	33*	1	268	100
COc1cccc(CNC(=O)CC(NC(C)=O)c2ccccc2)c1 (stereo not drawn)	9	0	-2	632	100
COc1cc(/C=C/C(=O)N2CCCC2)cc(OC)c1OC	0	9.1*	-4	278	104
Cc1cc(-c2ccccc2)nc(N/N=C/c2ccccc2F)n1	-7	-1	3	291	109
CNC(=O)C1CCN(S(=O)(=O)c2c(C)noc2/C=C/N(C)C)CC1	-17	1	13	800	96
C[C@H]1CN([C@@H](C)CO)C(=O)CCCn2nncc2CO[C@H]1CN(C)C(=O)c1ccc2ccn(C)c2c1	/	/	/	/	95
O=C(/C=C/c1ccccc1)c1c[nH]c2ccccc12	0	1	4	336	64*
CCOc1ccc(S(=O)(=O)N2CCOCC2)cc1NC(=O)CSCC(=O)Nc1cccc(C)c1	8	-3	1	0.0*	/
COc1cc(/C=C2\SC(=S)N(c3cccnc3)C2=O)ccc1O	44	7	2	148	68*
CC(OC(=O)Cn1c(C(F)(F)F)nc2ccccc21)C(=O)N1CCCc2ccccc21 (stereo not drawn)	-9	26*	2	256	102
O=C(CC1OC(=O)c2ccccc21)NNC(=O)c1ccc(F)cc1 (stereo not drawn)	3	2	5	644	99
O=C1c2ccccc2[C@@H]2C[C@@H](O)[C@H](Nc3ccccc3-c3ccccc3)CCN12	22	/	/	/	99
O=C(NCc1cccc(F)c1)c1cccc2c1C(=O)c1ccc(N3CCCC3)cc1S2(=O)=O	-4	25*	10	195	/
O=C(CSc1nnnn1-c1cccc2ccccc12)Nc1ccc(N2CCOCC2)c(Cl)c1	4	15*	4	295	100
O=C(Nc1ccccc1)c1ccccc1OCc1ccc(S(=O)(=O)N2CCOCC2)cc1	0	4	-1	211	67*
Cc1cc(C)c(C)c(S(=O)(=O)N2CCC(C(=O)Nc3ccccc3N3CCOCC3)CC2)c1C	24	4	3	783	1.0*
COC(=O)C(Cc1ccccc1)NC(=O)CCC(=O)NC(C)CCc1ccccc1 (stereo not drawn)	9	14*	-6	456	106
CCn1ncc(C(=O)Nc2ccc([N+](=O)[O-])cc2OC)c1C	1	3	-7	333	96
COc1c(C(=O)Nc2nccs2)ccc2ccccc12	42	1	-1	263	126
O=C(COc1ccc(Br)cc1F)Nc1nnc(C2CC2)s1	1	-2	-3	454	103
COc1ccc(NC(=O)C2(S(=O)(=O)c3ccc(C)cc3)CC2)cc1OC	31	26*	-2	264	104
CC(=O)Nc1ccc(-c2cn3ccsc3n2)cc1	4	15*	-6	203	102
N#Cc1ccccc1OCC(=O)Nc1cc(S(=O)(=O)N2CCCCC2)ccc1N1CCOCC1	19	/	/	/	108
C#CCNC(=O)C1=C[C@H](C(C)(C)C)C[C@H](OCCCCO)O1	19	1	-1	242	106
SMILES	Arr AP2 block	LANA-H2A inh	HDAC3 inhib	T cell HTS	Pemphigus Ab inh
Cc1cc(C)n(-c2ccc(NC(=O)C3CCCCN3C(=O)c3ccoc3)cc2)n1 (stereo not drawn)	14	55*	-2	477	/
COc1ccc(OCc2nnc(SCC(=O)Nc3ccc(C)cc3)o2)cc1	17	0	-9	80	/
O=C(Cn1nnc(-c2ccccc2)n1)N/N=C/c1cc([N+](=O)[O-])c(Cl)cc1Cl	4	3	4	195	74*
Cc1ccc(C)c(C(C)NC(=S)NCc2ccc(F)cc2)c1 (stereo not drawn)	3	9	-1	203	/
CCN1CCN(c2ccc(S(=O)(=O)N3CCOCC3)cc2N)CC1	6	1	0	268	97
CC(C)NC(=O)CN(Cc1ccc(F)cc1)C(=O)CCC(=O)Nc1nccs1	-9	2	1	457	117
CC1CCCN(C(=O)CSc2nnc(-c3cccnc3)n2C2CCCCC2)C1 (stereo not drawn)	6	-5	-2	344	61*
CCSc1ccc([C@@H]2[C@@H]3C(=O)N(C)C(=O)[C@@H]3[C@]3(C(=O)OC)CCCCN23)cc1OC	3	4	5	0.0*	105
CC(C)=C1SC(N2CCCCC2)=NC1=O	13	1	3	483	108
O=C(Cn1ncc2c(=O)oc3ccccc3c21)NCC1COc2ccccc2O1 (stereo not drawn)	7	6	7	176	88*
CCN(CC)CCN(C(=O)CCS(=O)(=O)c1ccccc1)c1nc2cc3c(cc2s1)OCO3	8	-2	8	126	/
CCOC(=O)N1CCC(NC(=O)c2cc3c(-c4ccc(Cl)cc4)nn(C)c3s2)CC1	0	/	/	261	91*
Cc1nc2ccc(C(C(F)(F)F)(C(F)(F)F)C(F)(F)F)cc2[nH]1	-1	-5	32*	230	103
COc1ccc(/C=N/Nc2ncc(Br)cn2)c(OC)c1	-2	-2	-2	548	66*
COc1ccc(C(=O)Nc2ccc(Oc3ncnc4sc(-c5ccccc5)cc34)cc2)cc1OC	8	5	-7	816	-207*
O=C(CSc1ncnc2ccccc12)NCc1ccco1	-2	3	1	388	106
CCOC(=O)Cc1csc(SCC(=O)NC2CCS(=O)(=O)C2)n1 (stereo not drawn)	2	1	-1	256	104
COC(=O)Cn1c(C)nc(=O)c(-c2ccccc2)c1C	7	15*	-3	590	103
NCCc1cnc[nH]1	-3	22*!	-3	492	87
O=S(=O)(c1ccc2c(c1)OCCO2)C1CCC(S(=O)(=O)c2c(F)cccc2F)CC1 (stereo not drawn)	8	4	40*	401	98
O=C(N/N=C/c1ccc(Cl)c([N+](=O)[O-])c1)c1ccc2nc[nH]c2c1	9	-3	-1	183	91
CCC(=O)c1cc2c(C)cc(=O)oc2c(C)c1O	-6	-2	6	212	51*
CCOc1ccc(-c2c(=O)n(O)c3ccccc3[n+]2[O-])cc1	16	3	1	157	103
COc1c(C(=O)Nc2ccc(Br)cn2)ccc2ccccc12	25	2	1	205	96
CC(=O)C1=C(C)NC2=C(C(=O)c3ccccc32)C1c1ccccc1 (stereo not drawn)	24	0	-4	364	108
O=C(C1CC12CCCC2)N1CCC(CO)(Cc2ccccc2Cl)CC1 (stereo not drawn)	-9	19*	-10	172	103
